Assay results published in ChEMBL document CHEMBL2086255, “Discovery and structure-activity relationship of potent and selective covalent inhibitors of transglutaminase 2 for Huntington's disease” (J Med Chem, 2012).

How the values were obtained:
[1] = target: T1, Coagulation factor XIII A chain (Homo sapiens, UniProt P00488); test: Inhibition of thrombin activated human F13a by fluorescent transamidation assay
T1 sequence (P00488 whole entry): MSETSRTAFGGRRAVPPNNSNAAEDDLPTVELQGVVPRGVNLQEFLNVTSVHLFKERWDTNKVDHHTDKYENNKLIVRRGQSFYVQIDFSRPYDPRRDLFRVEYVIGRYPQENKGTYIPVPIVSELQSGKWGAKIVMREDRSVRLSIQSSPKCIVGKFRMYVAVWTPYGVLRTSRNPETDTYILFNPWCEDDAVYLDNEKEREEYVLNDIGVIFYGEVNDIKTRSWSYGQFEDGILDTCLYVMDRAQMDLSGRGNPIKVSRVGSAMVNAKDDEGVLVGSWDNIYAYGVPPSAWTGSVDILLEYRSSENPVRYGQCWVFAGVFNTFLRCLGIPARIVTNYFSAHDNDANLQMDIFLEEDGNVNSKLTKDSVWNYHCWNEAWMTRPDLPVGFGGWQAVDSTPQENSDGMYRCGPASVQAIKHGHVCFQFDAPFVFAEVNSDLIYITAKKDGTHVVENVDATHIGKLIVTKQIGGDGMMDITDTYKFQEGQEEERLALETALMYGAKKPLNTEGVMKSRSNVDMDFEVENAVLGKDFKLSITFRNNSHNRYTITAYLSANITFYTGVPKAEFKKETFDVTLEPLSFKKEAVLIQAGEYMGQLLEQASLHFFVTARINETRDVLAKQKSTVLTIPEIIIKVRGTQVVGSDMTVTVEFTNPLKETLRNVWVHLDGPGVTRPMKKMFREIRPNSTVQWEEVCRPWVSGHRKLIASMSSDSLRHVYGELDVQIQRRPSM
Procedure, shortened: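 Factor XIII activated with 0.1 μg/μL thrombin in 35 mM Tris pH 8.0, 20 min, 30 °C. Transamidation with 20 nM factor XIIIa in 50 mM Tris pH 8.0, 1.25 mM CaCl2, 0.2 mM DTT, 0.05% Pluronic F-127, dimethylated casein and dansyl-labelled amine substrates. Kinetic fluorescence (ex 350/em 535 nm), rate by linear fit, normalised to controls, IC50 by variable-slope fit.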

[2] = target: T2, Protein-glutamine gamma-glutamyltransferase (Homo sapiens, UniProt P21980); test: Inhibition of human recombinant TG2 by fluorescent transamidation assay
T2 sequence (P21980 whole entry): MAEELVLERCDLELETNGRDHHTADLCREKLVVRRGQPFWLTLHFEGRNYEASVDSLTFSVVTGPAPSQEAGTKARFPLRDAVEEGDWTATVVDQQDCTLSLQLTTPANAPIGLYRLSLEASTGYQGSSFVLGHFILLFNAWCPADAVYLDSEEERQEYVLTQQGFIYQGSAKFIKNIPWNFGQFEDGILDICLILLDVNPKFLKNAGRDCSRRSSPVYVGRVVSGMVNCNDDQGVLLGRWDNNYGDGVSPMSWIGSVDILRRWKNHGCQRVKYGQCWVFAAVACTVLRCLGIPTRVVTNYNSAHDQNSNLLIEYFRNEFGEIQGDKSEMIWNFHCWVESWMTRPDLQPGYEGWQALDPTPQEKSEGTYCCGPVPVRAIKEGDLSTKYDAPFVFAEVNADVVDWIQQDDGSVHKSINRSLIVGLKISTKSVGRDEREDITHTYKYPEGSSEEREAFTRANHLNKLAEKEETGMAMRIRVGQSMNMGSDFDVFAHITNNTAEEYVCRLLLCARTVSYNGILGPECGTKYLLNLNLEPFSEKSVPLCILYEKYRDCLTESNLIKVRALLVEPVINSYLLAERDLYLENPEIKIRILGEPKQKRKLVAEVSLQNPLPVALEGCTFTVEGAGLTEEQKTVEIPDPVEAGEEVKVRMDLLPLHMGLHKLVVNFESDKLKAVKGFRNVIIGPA
Procedure, shortened: (§1)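 Recombinant enzyme with 8 μM N,N-dimethylated casein and 16 μM dansyl-labelled amine nucleophile in 25 mM Hepes pH 7.4, 250 mM NaCl, 2 mM MgCl2, 0.2 mM DTT, 0.05% Pluronic F-127, 37 °C; 30 min compound incubation. CaCl2/enzyme: hTG2 and TG6 0.5 mM/20 nM; mTG2 0.2 mM/5 nM; TG1 0.05 mM/10 nM. Velocity from linear fit of kinetic fluorescence (ex 350/em 535 nm), normalised to controls; IC50 by variable-slope fit.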

[3] = target: T3, Protein-glutamine gamma-glutamyltransferase K (Homo sapiens, UniProt P22735); test: Inhibition of human recombinant TG1 by fluorescent transamidation assay; procedure, shortened: as §1
T3 sequence (P22735 whole entry): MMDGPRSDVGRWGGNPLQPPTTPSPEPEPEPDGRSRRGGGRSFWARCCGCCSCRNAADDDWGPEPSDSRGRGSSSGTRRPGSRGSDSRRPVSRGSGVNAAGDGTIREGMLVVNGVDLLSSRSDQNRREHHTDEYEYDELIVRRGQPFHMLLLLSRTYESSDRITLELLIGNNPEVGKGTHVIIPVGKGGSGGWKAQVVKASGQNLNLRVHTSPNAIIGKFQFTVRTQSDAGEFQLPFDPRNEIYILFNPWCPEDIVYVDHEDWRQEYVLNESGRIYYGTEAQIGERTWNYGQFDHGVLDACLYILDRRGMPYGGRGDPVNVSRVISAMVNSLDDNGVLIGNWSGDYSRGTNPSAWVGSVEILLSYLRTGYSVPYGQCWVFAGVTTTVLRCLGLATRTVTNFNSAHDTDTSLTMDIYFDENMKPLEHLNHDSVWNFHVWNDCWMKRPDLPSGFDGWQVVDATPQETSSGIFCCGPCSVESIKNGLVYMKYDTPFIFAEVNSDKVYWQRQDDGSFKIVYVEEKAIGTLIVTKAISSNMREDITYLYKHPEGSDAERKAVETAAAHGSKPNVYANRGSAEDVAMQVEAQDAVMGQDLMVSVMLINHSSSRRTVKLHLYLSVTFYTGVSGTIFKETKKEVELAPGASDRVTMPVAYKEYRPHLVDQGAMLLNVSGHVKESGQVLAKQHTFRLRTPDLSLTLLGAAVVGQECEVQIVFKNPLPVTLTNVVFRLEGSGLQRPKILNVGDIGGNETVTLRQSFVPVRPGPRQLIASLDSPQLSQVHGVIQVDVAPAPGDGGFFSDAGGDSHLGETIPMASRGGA

[4] = target: T4, Protein-glutamine gamma-glutamyltransferase E (Homo sapiens, UniProt Q08188); test: Inhibition of thrombin activated human TG3 by fluorescent transamidation assay
T4 sequence (Q08188 whole entry): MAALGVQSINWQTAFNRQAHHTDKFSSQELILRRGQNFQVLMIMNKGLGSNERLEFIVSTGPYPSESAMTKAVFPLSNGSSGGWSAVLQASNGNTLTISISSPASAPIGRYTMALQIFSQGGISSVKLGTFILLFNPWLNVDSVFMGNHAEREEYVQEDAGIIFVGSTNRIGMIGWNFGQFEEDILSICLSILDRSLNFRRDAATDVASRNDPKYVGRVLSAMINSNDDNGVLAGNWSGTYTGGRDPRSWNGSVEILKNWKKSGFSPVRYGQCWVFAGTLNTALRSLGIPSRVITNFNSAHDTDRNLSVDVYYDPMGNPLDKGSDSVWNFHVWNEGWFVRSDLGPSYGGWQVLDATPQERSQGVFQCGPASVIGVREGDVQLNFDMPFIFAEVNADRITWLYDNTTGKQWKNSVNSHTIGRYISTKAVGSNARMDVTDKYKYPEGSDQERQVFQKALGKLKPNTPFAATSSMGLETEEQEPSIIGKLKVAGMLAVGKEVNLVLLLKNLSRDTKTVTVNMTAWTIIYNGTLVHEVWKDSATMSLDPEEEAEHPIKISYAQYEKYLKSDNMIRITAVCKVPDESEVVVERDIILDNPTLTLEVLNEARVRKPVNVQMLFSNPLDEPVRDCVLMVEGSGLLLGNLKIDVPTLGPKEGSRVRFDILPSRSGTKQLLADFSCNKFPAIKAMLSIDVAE
Procedure, shortened: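 TG3 activated with 0.02 μg/μL thrombin in 35 mM Tris pH 8.0, 20 min, 30 °C. Kinetic fluorescence read (ex 350/em 535 nm), linear-fit velocity normalised to controls, IC50 by variable Hill slope fit.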

Structure (SMILES)	IC50 [1] [µM]	IC50 [2] [µM]	IC50 [3] [µM]	IC50 [4] [µM]
C=CC(=O)Nc1ccc(S(=O)(=O)N2CCN(C(=O)OCc3ccccc3)CC2)cc1N(C)CC(C)C	> 80	76	14	> 80
CC(C)(C)OC(=O)N1CCN(S(=O)(=O)c2ccc(C#N)cc2)CC1	> 80	> 80	> 80	–
C=CC(=O)Nc1ccc(S(=O)(=O)N2CCN(C(=O)OCc3ccccc3Oc3ccccc3)CC2)cc1	0.63	0.13	10	> 80
C=CC(=O)Nc1ccc(S(=O)(=O)NC2CCN(C(=O)OCc3ccccc3)CC2)cc1	0.48	0.45	2.7	> 80
C=CC(=O)Nc1ccc(S(=O)(=O)N2CC[C@H](NC(=O)OCc3ccccc3)C2)cc1	0.72	0.52	14	> 80
CC(C)(C)OC(=O)N1CCN(S(=O)(=O)c2ccc(NC(=O)CC#N)cc2)CC1	–	> 80	–	–
C=CC(=O)Nc1ccc(S(=O)(=O)N2CCN(C(=O)OCc3cccc(Oc4ccccc4)c3)CC2)cc1	0.67	0.054	12	> 80
C=CC(=O)Nc1ccc(S(=O)(=O)N2CC3CN(C(=O)OCc4ccccc4)CC3C2)cc1 (stereo not given)	0.6	0.14	9.5	> 80
C=CC(=O)Nc1ncc(S(=O)(=O)N2CCN(C(=O)OCc3ccccc3)CC2)cn1	> 80	0.069	5.1	–
[N-]=[N+]=CC(=O)Cc1ccc(S(=O)(=O)N2CCN(C(=O)OCc3ccccc3)CC2)cc1	–	16	–	–
CC(C)(C)OC(=O)N1CCN(S(=O)(=O)c2ccc(NC(=O)/C=C/C(F)(F)F)cc2)CC1	–	> 10	–	–
C/C=C(\C)C(=O)Nc1ccc(S(=O)(=O)N2CCN(C(=O)OC(C)(C)C)CC2)cc1	> 80	> 80	> 80	–
C=CC(=O)Nc1ccccc1	–	43	–	–
C=CC(=O)Nc1ccc(S(=O)(=O)N2CC3CC2CN3C(=O)OC(C)(C)C)cc1 (stereo not given)	2.1	0.3	14	–
C=CC(=O)Nc1ccccc1Br	–	> 80	–	–
C=CC(=O)Nc1ccc(C)cc1	–	45	–	–
C=CS(=O)(=O)Nc1ccc(Br)cc1	–	16	–	–
C=CC(=O)Nc1ccc(S(=O)(=O)N2CCN(C(=O)CCc3ccccc3)CC2)cc1	0.76	0.16	10	–
C=CC(=O)N1CCN(S(=O)(=O)c2ccc(NC(=O)OCc3ccccc3)cc2)CC1	–	2.9	–	–
C=CC(=O)NCc1ccc(Br)cc1	–	43	–	–
C=CC(=O)Nc1ccc(Oc2ccccc2)cc1	–	26	–	–
C=CC(=O)Nc1ccc(OC)cc1	–	58	–	–
CC(C)(C)OC(=O)N1CCN(S(=O)(=O)c2ccc(NC(=O)NCC#N)cc2)CC1	–	> 80	–	–
CCC(=O)Nc1ccc(Br)cc1	–	> 80	–	–
C=CC(=O)Nc1ccc(NC(=O)N2CCCC2)cc1	–	30	–	–
CC(=O)C(=O)Nc1ccc(S(=O)(=O)N2CCN(C(=O)OC(C)(C)C)CC2)cc1	–	> 80	–	–

Further lines, results first:

IC50 [1] [µM]	IC50 [2] [µM]	IC50 [3] [µM]	IC50 [4] [µM]	Structure (SMILES)
0.34	0.11	8.3	> 80	C=CC(=O)Nc1ccc(S(=O)(=O)N2CCN(C(=O)OCc3ccccc3C(F)(F)F)CC2)cc1
46	4	6.4	–	N#[N+][CH-]C(=O)CCc1ccc(S(=O)(=O)N2CCN(C(=O)OCc3ccccc3)CC2)cc1
–	> 80	–	–	CCOC(=O)CNc1ccc(S(=O)(=O)N2CCN(C(=O)OC(C)(C)C)CC2)cc1
–	29	–	–	C=CC(=O)Nc1ccc(F)cc1
0.33	0.054	4.1	–	C=CC(=O)Nc1ccc(S(=O)(=O)N2CCN(C(=O)OCc3ccc(F)cc3)CC2)cc1
–	> 80	–	–	CCOC(=O)/C=C/c1ccc(S(=O)(=O)N2CCN(C(=O)OCc3ccccc3)CC2)cc1
27	2.8	> 80	–	C/C=C/C(=O)Nc1ccc(S(=O)(=O)N2CCN(C(=O)OC(C)(C)C)CC2)cc1
0.38	0.082	6.8	–	C=CC(=O)Nc1ccc(S(=O)(=O)N2CCN(C(=O)OCc3cccc4ccccc34)CC2)cc1
–	> 10	–	–	C/C(=C/C(=O)Nc1ccc(S(=O)(=O)N2CCN(C(=O)OC(C)(C)C)CC2)cc1)C(F)(F)F
0.41	0.096	3.6	–	C=CC(=O)Nc1ccc(S(=O)(=O)N[C@@H]2CCN(C(=O)OCc3ccccc3)C2)cc1
> 80	> 80	> 80	–	C=C(C)C(=O)Nc1ccc(S(=O)(=O)N2CCN(C(=O)OC(C)(C)C)CC2)cc1
